The text below walks through data of ChEMBL document CHEMBL1124035, “1-Amino-substituted 4-methyl-5H-pyrido[4,3-b]indoles (gamma-carbolines) as tricyclic analogues of ellipticines: a new class of antineoplastic agents” (1988).

Values joined by “and” are separate entries in the source; they are usually repeats but may differ in a detail not shown here. Equal values may be shown once.

Assay [1] concerns Calf thymus DNA. In words: Apparent DNA affinity constant. The assay is classed as nucleic-acid assay. The following applies: Bos taurus. An outline of the steps: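 Apparent DNA affinity constant was measured by competition with ethidium bromide. Buffer was 20 mM Na2HPO4/NaH2PO4, 0.1 M NaCl, 1 mM EDTA, pH 7.4, with calf thymus DNA at 10 μg/mL. Values are given in 10^6 M⁻¹.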

Assay [2] concerns Mus musculus. In words: Median survival day of B16 melanoma infected mice, when a dose of 5 mg/kg administered intraperitoneally. The assay is classed as functional. As to conditions: route intraperitoneal. In a few lines: (§1)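 B16 melanoma in hybrid BD F1 mice. At D0 each mouse was inoculated ip with 0.5 mL of homogenate made from 1 g of tumour in 10 mL of physiological serum. Compounds were given ip daily at the stated doses for 9 days (D1-9), with cis-platinum 0.5 mg/kg under the same schedule as positive control.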

Assay [3] relates to Mus musculus. In words: Antitumor activity against B16 melanoma cells at a dose of 1.25 mg/kg administered intraperitoneally to mice. As to conditions: route intraperitoneal. The assay is classed as functional. An outline of the steps: (§2)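 Hybrid BD F1 mice were inoculated ip at D0 with 0.5 mL of B16 melanoma homogenate (1 g tumor in 10 mL physiological serum). Drugs were given ip daily D1-9. Cisplatin 0.5 mg/kg was the positive control under the same schedule.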

Assay [4] has as its system Mus musculus. In words: Antitumor activity against P388 leukemia in mice at a dose of 2.5 mg/kg administered intraperitoneally for 5 days. In kind it is functional. The following applies: route intraperitoneal. An outline of the steps: (§3)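 CDF1 hybrid male or female mice, 10 per group, were inoculated ip with 10^6 viable P388 cells on day 0. Drugs in distilled water were given ip (0.1 mL/10 g body weight) daily D1-5. Vehicle, 5-fluorouracil and BD 84 were given the same way. T/C = median survival day of treated / controls × 100; T/C > 128% was significant; cures counted at D60.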

The subject of assay [5] is Mus musculus. In words: Antitumor activity against B16 melanoma cells at a dose of 2.5 mg/kg administered intraperitoneally to mice. The assay is classed as functional. As to conditions: route intraperitoneal. In a few lines:
as §2

Assay [6] deals with Mus musculus. In words: Antitumor activity against B16 melanoma cells at a dose of 5 mg/kg administered intraperitoneally to mice. In kind it is functional. The following applies: route intraperitoneal. In a few lines: as §2
In assay [7] the test system is Mus musculus. In words: Antitumor activity against B16 melanoma cells at a dose of 10 mg/kg administered intraperitoneally to mice. In kind it is functional. The following applies: route intraperitoneal. An outline of the steps: as §2
The test system of assay [8] is Mus musculus. In words: Antitumor activity against P388 leukemia in mice at a dose of 5 mg/kg administered intraperitoneally for 5 days. As to conditions: route intraperitoneal. In kind it is functional. In a few lines: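 CDF1 hybrid male or female mice, 10 per group, were inoculated ip on day 0 with 10^6 viable P388 leukemia cells. Drug in distilled water was given ip (0.1 mL/10 g body weight) daily on days 1-5, with vehicle, 5-fluorouracil and BD 84 controls given the same way. T/C = median survival of treated/controls × 100; T/C > 128% counted as significant.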

Assay [9] relates to Mus musculus. In words: Antitumor activity against P388 cells at a dose of 20 mg/kg administered intraperitoneally to mice. In kind it is functional. The following applies: route intraperitoneal.
Assay [10] has as its system Mus musculus. In words: Weight change in g when a dose of 1.25 mg/kg administered intraperitoneally to B16 melanoma infected mice. The assay is classed as functional. The following applies: route intraperitoneal. In a few lines: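 Hybrid BDF1 mice were inoculated ip at D0 with 0.5 mL of B16 melanoma homogenate (1 g tumor in 10 mL physiological serum). Drug was given ip daily on days 1-9, with cis-platinum 0.5 mg/kg as positive control on the same schedule.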

The test system of assay [11] is L1210. In words: Ability to reduce the cell count to 50% in L1210 culture cells. In kind it is functional. The following applies: Mus musculus, read-out: ID50 (the source's name). An outline of the steps: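 L1210 cells in exponential growth in RPMI 1640 with 2 mM glutamine, penicillin/streptomycin and 10% FCS, 37 °C, 5% CO2. Drugs dissolved in distilled water were added to cells at 0.8 × 10^5 cells/mL for 48 h, then cells were counted. ID50 is the concentration halving cell proliferation versus controls, from regression of dose-response data; mean of two independent experiments.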

Assay [12] has as its system Mus musculus. In words: Antitumor activity against P388 leukemia in mice at a dose of 20 mg/kg administered intraperitoneally for 5 days. The assay is classed as functional. As to conditions: route intraperitoneal. An outline of the steps: as §3
Assay [13] deals with Mus musculus. In words: Median survival day in P388 leukemia model when a dose of 10 mg/kg administered intraperitoneally. The assay is classed as functional. As to conditions: route intraperitoneal. An outline of the steps:
(§4)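 P388 leukaemia in CDF1 hybrid mice, 10 per group. At D0, 10^6 viable cells were inoculated ip, followed by a single ip dose of drug in distilled water on D1. Weight change, median survival day, T/C (treated/control median survival × 100) and survivors at D30 were recorded. Controls were 20 mice.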

The test system of assay [14] is Mus musculus. In words: Median survival day in P388 leukemia model when a dose of 40 mg/kg administered intraperitoneally. In kind it is functional. The following applies: route intraperitoneal. In a few lines:
as §4

Assay [15] relates to Mus musculus. In words: Weight change in g when a dose of 20 mg/kg administered intraperitoneally to P388 leukemia model. The assay is classed as functional. The following applies: route intraperitoneal. An outline of the steps:
(§5)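 P388 model with a single ip dose. Mice (10 per group) were inoculated ip at D0 with 10^6 P388 cells and given one ip drug dose at D1. Body-weight change (g), median survival day, T/C and survivors at D30 were recorded.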

Assay [16] concerns Mus musculus. In words: Antitumor activity against P388 leukemia in mice at a dose of 10 mg/kg administered intraperitoneally for 5 days. In kind it is functional. As to conditions: route intraperitoneal. An outline of the steps:
as §3

The subject of assay [17] is Mus musculus. In words: Survivors at day 60 when a dose of 5 mg/kg to B16 melanoma infected mice; 0/10. The assay is classed as functional.
Assay [18] relates to Mus musculus. In words: Antitumor activity against P388 cells at a dose of 10 mg/kg administered intraperitoneally P388 Leukemia model. The following applies: route intraperitoneal. In kind it is functional. In a few lines:
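Mice were inoculated ip with 10^6 P388 leukemia cells at D0, then given a single ip drug dose on D1. Weight change was recorded. T/C % = median survival day of treated / controls × 100; survivors counted at D30; 10 mice per dose group, 20 controls.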

The test system of assay [19] is Mus musculus. In words: Survivors at day 30 when a dose of 10 mg/kg to P388 leukemia model; 0/10. The assay is classed as functional. An outline of the steps: as §4
Assay [20] deals with Mus musculus. In words: Weight change in g when a dose of 10 mg/kg administered intraperitoneally to P388 leukemia model. In kind it is functional. As to conditions: route intraperitoneal. An outline of the steps: as §5
In assay [21] the test system is Mus musculus. In words: Median survival day in P388 leukemia model when a dose of 20 mg/kg administered intraperitoneally. The assay is classed as functional. The following applies: route intraperitoneal. In a few lines: as §4
Assay [22] relates to Mus musculus. In words: Weight change in g when a dose of 80 mg/kg administered intraperitoneally to P388 leukemia model. In kind it is functional. As to conditions: route intraperitoneal. An outline of the steps: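 P388 leukemia cells (10^6 viable) inoculated ip on day 0 into CDF1 hybrid male or female mice, 10 per test group. Drug dissolved in distilled water and given as a single ip dose on day 1. Body weight change (g) recorded for each dose group, alongside median survival day, T/C and survivors at D30, against vehicle controls (20 mice).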

Assay [23] deals with Mus musculus. In words: Median survival day in B16 melanoma cell line when a dose of 10 mg/kg administered intraperitoneally to mice. In kind it is functional. The following applies: route intraperitoneal. In a few lines:
as §1

For assay [24], the system named is Mus musculus. In words: Median survival day in P388 cell line when a dose of 40 mg/kg administered intraperitoneally to P388 leukemia model. The assay is classed as functional. The following applies: route intraperitoneal. An outline of the steps:
as §4

In assay [25] the test system is Mus musculus. In words: Weight change in g when a dose of 40 mg/kg intravenous administration to L1210 leukemia mice model. The assay is classed as functional. In a few lines:
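Mice received 10^5 L1210 leukemia cells ip at D0, then a single iv drug dose at D1. Read-outs were weight change (g), median survival day, T/C % and survivors at D30.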

`Cc1cnc(NCCCN(C)C)c2c3cc(O)ccc3n(C)c12`: in assay [1], the K aff came to 270000 M⁻¹. In assay [2], the Median survival day turned out to be 50. Further, the T/C (as a rule, the ratio of treated to control) in assay [3] was found to be 123%; in assay [4] it was 184%; in [5], 134%; in [6] it was 206%; in assay [7], 48%; in [8], 236%. In [9], this compound gave a T/C of 164%. Further, the Weight change in assay [10] worked out at 1 g. Besides, the IC50 in [11] stood at 10 nM.

`CCN(CC)CCCNc1[nH]cc(C)c2nc3ccc(O)cc3c1-2`: the K aff in [1] came to 200000 M⁻¹. Further, the T/C came to 238% in assay [12]; 162% in assay [4]; 185% in [16]; 124% in [5]; 129% in assay [18]; 174% in assay [6]. Further, the T/C in assay [7] was determined as 205%; in assay [8], 170%. In addition, the Median survival day in [13] is on record as 15.1; in assay [14], 15.9; in assay [21], 16.25; in assay [23], 56.25. The Weight change in assay [15] is 0.2 g; in [20], 1.2 g; in [22] it was -1.7 g. Further, the Survivors in assay [17] and in assay [19] was 0 each time. For the same compound, the IC50 in [11] is 60 nM.

As to `CCN(CC)CCCNc1ncc(C)c2c1c1cc(O)ccc1n2C`, in [1], the K aff turned out to be 240000 M⁻¹. In addition, the results for the Median survival day in assay [13], in assay [21] and in assay [24] were 17.8, 20.8 and 23, respectively. In addition, the T/C is 133% in assay [3]; 149% in assay [4]; 205% in [16]; 145% and 170% in [5] (2.5 mg/kg); 79% in [7]; 166% in assay [8]. Moreover, the Weight change is -1.2 g in assay [15]; -0.6 g in assay [20]; -2.5 g in assay [10]; -1.2 g in assay [22] (dose 20 mg/kg, in the assay text read “20 mg/kg” for “80 mg/kg”); -0.2 g in assay [25]. The compound further displayed a Survivors in assay [19] of 0. For the same compound, in assay [11], the IC50 is 30 nM.
